Screening results from PubChem BioAssay.
Most compounds without a hit are left out; they make up all but 3.5% or so of the library.
RGS4 block = RGS4 inhibitors, primary screen, cell-based, HEK293 M3R inducible RGS4, calcium flux; Regulator of G-protein signaling 4 (Homo sapiens), P49798; Fluo-4 calcium flux; active compounds read high; triggered by carbachol at its EC20; AID 463165, 2010; 310,000 compounds, 0.45% hits; B-score at 10 µM;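 active = B-score, a plate-corrected calcium signal, over three deviations above library mean, with baseline fluorescence within five deviations of library mean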;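 also: RGS4 expression induced by doxycycline in cells with stable M3 receptor; B-score is computed from the integrated fluorescence ratio over baseline after carbachol; higher B-score means a larger calcium signal and so more RGS4 inhibition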
Target sequence (P49798 whole entry, looked up): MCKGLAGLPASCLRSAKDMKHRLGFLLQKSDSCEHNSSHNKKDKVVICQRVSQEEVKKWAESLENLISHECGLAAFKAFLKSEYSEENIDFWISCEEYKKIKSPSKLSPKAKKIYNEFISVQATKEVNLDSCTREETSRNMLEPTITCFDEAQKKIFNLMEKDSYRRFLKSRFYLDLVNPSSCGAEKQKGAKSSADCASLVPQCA
MrgX1 PAM = positive allosteric modulators of MrgX1, primary screen, HEK293 cells, Fluo-4 calcium flux | FDSS; active compounds read high | B-score at 10 µM | 310,000 compounds, 0.63% hits | AID 588675, 2011;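 active = plate-corrected calcium response at least 3 library SD above typical, normal starting fluorescence, not activating the receptor alone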;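 also: compound read alongside a low EC10 to EC30 dose of BAM8-22 agonist; peak minus trough fluorescence over baseline measured at the second addition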
Target sequence (Q96LB2 whole entry, looked up): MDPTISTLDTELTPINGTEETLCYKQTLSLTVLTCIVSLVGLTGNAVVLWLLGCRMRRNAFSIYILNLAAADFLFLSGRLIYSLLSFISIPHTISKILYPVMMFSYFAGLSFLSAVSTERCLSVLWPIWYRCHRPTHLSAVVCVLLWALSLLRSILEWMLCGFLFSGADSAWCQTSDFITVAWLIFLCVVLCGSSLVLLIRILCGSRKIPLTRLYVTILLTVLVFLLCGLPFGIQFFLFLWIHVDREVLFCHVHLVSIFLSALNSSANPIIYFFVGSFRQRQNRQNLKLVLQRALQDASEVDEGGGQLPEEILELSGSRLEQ
RGS4 act = RGS4 potentiators or activators, primary screen, cell-based, HEK293 M3R inducible RGS4, calcium flux | carbachol calcium flux Fluo4; active compounds read low | B-score at 10 µM | 310,000 compounds, 0.92% hits | AID 463111, 2010;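 active = B-score of the integrated calcium signal more than 4 SD below the library mean, with starting fluorescence not abnormally high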;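 also: negative B-score means reduced calcium response which marks RGS4 activation or potentiation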
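test system = HEK293 cells with stable M3R and inducible RGS4 | schedule = recording 10 s baseline at 1 Hz, 100 s post-agonist | technique = Fluo4-AM (2 µM) calcium-flux fluorescence, kinetic read | measure = Agonist-evoked peak-minus-minimum fluorescence over baseline, integrated ratio, B score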
MrgX1 ag = agonists of human MrgX1 receptor, primary screen, HEK293 cells, Fluo-4 calcium flux | 310,000 compounds, 0.44% hits | Fluo-4 calcium fluorescence, agonist mode; active compounds read high | AID 588627, 2011 | B-score at 10 µM;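 active = calcium response B-score plate-corrected fluorescence ratio at least 3 library SD, with starting fluorescence B-score inside 5 SD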
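Material: MrgX1-expressing HEK293 cells; input: 15,000 cells per well; doses: test compound given as first of three sequential additions; schedule: overnight plating before 1 h dye loading; technique: Fluo-4 NW calcium-flux fluorescence, kinetic read; evaluation: baseline-normalised fluorescence change ratio, B-scored; control set: plate-wise positive and negative controls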
MrgX1 antagonist = antagonists of human MrgX1 receptor, primary screen, HEK293 cells, Fluo-4 calcium flux | AID 588676, 2011 | B-score at 10 µM | BAM8-22 antagonism; active compounds read low | 310,000 compounds, 1.3% hits;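 active = calcium-response B-score plate-corrected more than 3 library SD below zero, starting fluorescence within 5 deviations, no agonist response on first addition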;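 also: peak minus trough fluorescence over baseline after final BAM8-22 challenge near maximal dose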
MrgX1 ag confirm = MrgX1 receptor agonists, duplicate retest, confirmation, HEK293 cells, Fluo-4 calcium flux | shares compounds with MrgX1 ag | Fluo-4 calcium fluorescence, FDSS | activation, % at 10 µM | 600 compounds, 78% hits;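 active = calcium signal rise, corrected for plate position, at least 3 library SD high, with starting brightness within 5 such deviations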
HEK293 Ca flux = nonspecific calcium signal in parental HEK293, confirmation, counter-screen for MrgX1 antagonist project, parental HEK293 cells, Fluo-4 calcium flux; shares compounds with MrgX1 antagonist; Fluo-4 calcium fluorescence, FDSS; fluorescence ratio F(max-min)/F0 at 10 µM; 4,000 compounds, 2% hits; AID 624111, 2012;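 active = duplicate-averaged calcium fluorescence ratio at least three times the standard deviation of buffer wells, a nonspecific response in parental cells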
HEK293 Ca counter = calcium response in parental HEK293 cells, primary screen, counter-screen for MrgX1 allosteric activator project, cell-based, Fluo-4 calcium flux, duplicate; 4,000 compounds, 0.4% hits; Fluo-4 fluorescence ratio; active compounds read high; shares compounds with MrgX1 antagonist; AID 624114, 2012; fluorescence ratio F(max-min)/F0 at 10 µM;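 active = calcium fluorescence ratio, averaged over duplicates, at least 3 SD of the buffer-well ratio, meaning a nonspecific response in receptor-free cells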;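 also: untransfected parental HEK293 lacking MrgX1 used as counterscreen for MrgX1 allosteric activators; fluorescence change taken during the second addition on a kinetic imager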
HEK293 Ca cntr2 = calcium response in parental HEK293 cells, primary screen, counter-screen for MrgX1 agonist project, cell-based, Fluo-4 calcium flux, duplicate, agonist mode; shares compounds with MrgX1 antagonist; Fluo-4 calcium fluorescence (FDSS); active compounds read high; fluorescence ratio F(max-min)/F0 at 10 µM; 4,000 compounds, 8.7% hits; AID 624115, 2012;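 active = calcium fluorescence ratio at least three times the spread of buffer wells, meaning a non-specific response in parental cells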
* marks the source's active call; other numbers are inactive results; i = inactive; x = no result shown.

SMILES	RGS4 block	MrgX1 PAM	RGS4 act	MrgX1 ag	MrgX1 antagonist	MrgX1 ag confirm	HEK293 Ca flux	HEK293 Ca counter	HEK293 Ca cntr2
CCOc1ccc(C(C)=O)cc1CSC(=N)N	i	i	i	29.6*	i	163.8%*	i	i	i
CCN(CC)CCN(Cc1cc2cc3c(cc2[nH]c1=O)OCO3)C(=S)NCCCOC	i	i	i	i	i	x	x	x	x
COc1ccccc1C(=O)NC(=O)COC(=O)c1cccc(NC(C)=O)c1	i	i	i	i	i	x	x	x	x
CCNC(=S)N/N=C/c1ccc(OCC(=O)Nc2ccc(OC)cc2)c(OC)c1	i	i	i	i	i	x	x	x	x
O=C(Nc1ncc([N+](=O)[O-])s1)c1ccc2c(c1)OCO2	i	i	i	i	i	x	x	x	x
CN(C)CCOc1ccc2c(c1)Sc1ccccc1CC2=O	i	i	i	54.8*	i	i	i	i	i
COc1ccccc1NS(=O)(=O)c1cc(C(=O)NCCC(C)C)ccc1F	i	i	i	34.5*	i	313.1%*	i	i	101*
COc1ccc(NC(=O)CSc2nnc(Cn3nnc4ccccc43)n2C)cc1	x	i	x	i	i	x	x	x	x
CC(C)c1ccc(NC2(C#N)C(=O)Nc3ccccc32)cc1 (stereo not given)	i	i	i	38.7*	i	191.4%*	i	i	49.3*
Cc1cccc(C(=O)NC(=S)NNC(=O)c2ccccc2Cl)c1	i	i	i	105*	i	776.4%*	i	i	149*
O=C(CN1C(=O)COc2ccccc21)N1CCc2ccccc2C1	i	i	i	i	i	x	x	x	x
CCOC(=O)c1ccc(N2C(=O)C3C(C2=O)C(C(=O)c2ccc(Cl)cc2)N2CCCC32)cc1 (stereo not given)	i	i	i	43.1*	i	i	i	i	52.3*
O=C(CNc1ccc(Cl)cc1)c1ccc(Br)cc1	i	i	i	i	i	x	x	x	x
CN(C)c1nc(N)c(C(=O)N=C(N)N)nc1Cl	i	i	i	35.2*	i	169.6%*	i	i	i
Cc1ccc2nc(/C(C#N)=C\c3ccc(N4CCOCC4)o3)[nH]c2c1	i	i	i	68.4*	i	i	0.334*	i	i
Cc1ccccc1C(=O)NNC(=S)NC(=O)c1ccc(Cl)cc1Cl	i	i	-10.2*	172*	i	775.8%*	i	i	154*
COCCCN(C(=O)Cc1coc2cc(C)c(C)cc12)c1c(N)n(Cc2ccccc2)c(=O)[nH]c1=O	i	i	i	i	i	x	x	x	x
Cc1[nH]nc(-c2ccc(O)cc2O)c1Oc1ccccc1	i	i	i	28.2*	i	179.3%*	i	i	i
COC(=O)CN1C(=O)C2(C(C#N)=C(N)Oc3n[nH]c(-c4cccs4)c32)c2ccccc21 (stereo not given)	i	i	i	i	i	x	x	x	x
Cc1ccn2c(c1)nc(=O)c1cc(S(=O)(=O)N3CCOCC3)ccc12	i	i	i	i	i	x	x	x	x
O=S(=O)(Nc1c(O)ccc2ccccc12)c1ccccc1	i	i	i	29*	i	i	i	i	i
COc1cccc(-n2nnc(S(=O)(=O)c3ccc(C)cc3)c2N)c1	i	i	i	36.1*	i	i	i	i	i
CCCn1c(C(O)c2cc(OC)c(OC)c(OC)c2)nc2ccccc21 (stereo not given)	i	i	i	i	i	x	x	x	x
O=C(c1ccccc1Cl)N1CCNCC1	i	i	i	i	i	x	x	x	x
O=C(N/N=C/c1ccc(O)cc1)c1[nH]c2ccc(Br)cc2c1-c1ccccc1	i	i	i	i	i	x	x	x	x
SMILES	RGS4 block	MrgX1 PAM	RGS4 act	MrgX1 ag	MrgX1 antagonist	MrgX1 ag confirm	HEK293 Ca flux	HEK293 Ca counter	HEK293 Ca cntr2
O=c1[nH][nH]c(-c2ccccc2)c1C=Nc1ccc(OC(F)(F)F)cc1	i	i	i	33.3*	i	183.9%*	i	i	i
Cn1nc(C(=O)NCc2ccccc2)c2c1-c1ccccc1S(=O)(=O)C2	i	i	i	i	i	x	x	x	x
O=c1c2ccccc2sn1-c1ccccc1	i	i	i	41*	i	229.0%*	i	i	49.1*
CC(C)(C)C(=O)NC(=S)NNC(=O)c1sc2ccccc2c1Cl	i	i	i	142*	i	917.0%*	i	i	177*
Cn1c2ccccc2c(=O)c2c(=O)n(C3CCCCC3)c(-c3ccco3)nc21	i	i	i	90.8*	i	589.3%*	i	i	113*
Cc1ccccc1Nc1c([N+](=O)[O-])cncc1[N+](=O)[O-]	i	i	i	i	i	x	x	x	x
COc1ccc(-n2c(SCC(=O)Nc3ccc(C(=O)O)cc3)nnc2-c2ccccc2)cc1OC	i	i	i	i	i	x	x	x	x
Cc1ccc(NC(=O)NC2CCCCCCC2)cc1	i	i	i	i	i	x	x	x	x
C=CCn1c(CSc2ccccc2[N+](=O)[O-])n[nH]c1=S	i	i	i	i	i	x	x	x	x
CC(C)(C)Nc1c2ccccc2nc2ccccc12	i	i	i	35.2*	i	156.8%*	i	i	i
Cc1nn2c(NCc3ccccn3)c3c(nc2c1-c1ccccc1)CCC3	i	i	i	i	i	x	x	x	x
CCc1ccccc1NC(=O)c1ccc(CN2CCC(Cc3ccccc3)CC2)cc1	i	i	i	i	i	x	x	x	x
Cc1noc(C)c1COc1ccc(C(=O)OCC(=O)Nc2ccc(C(=O)N(C)C)cc2)cc1	i	i	i	i	i	x	x	x	x
